Laboratory results taken from ChEMBL document CHEMBL1287651, “Synthesis and in vitro antibacterial activity of fluoroquinolone derivatives containing 3-(N'-alkoxycarbamimidoyl)-4-(alkoxyimino) pyrrolidines” (2010).
Converted amounts (≈) assume the structure as drawn.

Assays:
Assay type in all cases: functional
Escherichia coli [1] = experiment: Antibacterial activity against Escherichia coli ATCC 25922 after 18 to 24 hrs by twofold serial dilution method
Method in brief: (§1)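 MIC determined by the standard twofold serial dilution method on agar media, screening against Gram-positive and Gram-negative strains. Levofloxacin and gemifloxacin were run alongside as reference drugs.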

Klebsiella pneumoniae [2] = experiment: Antibacterial activity against Klebsiella pneumoniae 09-21 after 18 to 24 hrs by twofold serial dilution method; method in brief: as §1
[3] = test system: Staphylococcus epidermidis; experiment: Antibacterial activity against methicillin-resistant Staphylococcus epidermidis 09-2 after 18 to 24 hrs by twofold serial dilution method
Method in brief: (§2)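 Standard twofold serial agar dilution method on agar media for MIC determination. Screened against representative Gram-positive and Gram-negative strains. Levofloxacin and GMFX served as control drugs.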

Streptococcus pneumoniae [4] = experiment: Antibacterial activity against Streptococcus pneumoniae 08-2 after 18 to 24 hrs by twofold serial dilution method; method in brief: as §1
Escherichia coli [5] = experiment: Antibacterial activity against Escherichia coli 08-22 after 18 to 24 hrs by twofold serial dilution method; method in brief: as §1
[6] = test system: Staphylococcus epidermidis; experiment: Antibacterial activity against methicillin-sensitive Staphylococcus epidermidis 09-3 after 18 to 24 hrs by twofold serial dilution method; method in brief: as §2
Enterococcus faecalis [7] = experiment: Antibacterial activity against Enterococcus faecalis 08-10 after 18 to 24 hrs by twofold serial dilution method; method in brief: as §1
Escherichia coli [8] = experiment: Antibacterial activity against Escherichia coli 08-21 after 18 to 24 hrs by twofold serial dilution method; method in brief: as §1
Enterococcus faecium [9] = experiment: Antibacterial activity against Enterococcus faecium 08-7 after 18 to 24 hrs by twofold serial dilution method; method in brief: as §1
Staphylococcus aureus [10] = experiment: Antibacterial activity against Staphylococcus aureus ATCC […] after 18 to 24 hrs by twofold serial dilution method; method in brief: as §1
Klebsiella pneumoniae [11] = experiment: Antibacterial activity against Klebsiella pneumoniae 09-23 after 18 to 24 hrs by twofold serial dilution method; method in brief: as §1
Staphylococcus aureus [12] = experiment: Antibacterial activity against methicillin-resistant Staphylococcus aureus 08-1 after 18 to 24 hrs by twofold serial dilution method; method in brief: as §2
Staphylococcus aureus [13] = experiment: Antibacterial activity against methicillin-sensitive Staphylococcus aureus 08-2 after 18 to 24 hrs by twofold serial dilution method; method in brief: as §2
Pseudomonas aeruginosa [14] = experiment: Antibacterial activity against Pseudomonas aeruginosa 09-34 after 18 to 24 hrs by twofold serial dilution method; method in brief: as §1
Pseudomonas aeruginosa [15] = experiment: Antibacterial activity against Pseudomonas aeruginosa 09-33 after 18 to 24 hrs by twofold serial dilution method; method in brief: as §1
Pseudomonas aeruginosa [16] = experiment: Antibacterial activity against Pseudomonas aeruginosa ATCC 27853 after 18 to 24 hrs by twofold serial dilution method; method in brief: as §1
Pseudomonas aeruginosa [17] = experiment: Antibacterial activity against Pseudomonas aeruginosa 09-35 after 18 to 24 hrs by twofold serial dilution method; method in brief: as §1
Streptococcus pneumoniae [18] = experiment: Antibacterial activity against Streptococcus pneumoniae 08-4 after 18 to 24 hrs by twofold serial dilution method; method in brief: as §1
[19] = test system: Staphylococcus epidermidis; experiment: Antibacterial activity against methicillin-resistant Staphylococcus epidermidis 09-4 after 18 to 24 hrs by twofold serial dilution method; method in brief: as §2
Pseudomonas aeruginosa [20] = experiment: Antibacterial activity against Pseudomonas aeruginosa 09-32 after 18 to 24 hrs by twofold serial dilution method; method in brief: as §1
Enterococcus faecalis [21] = experiment: Antibacterial activity against Enterococcus faecalis 08-12 after 18 to 24 hrs by twofold serial dilution method; method in brief: as §1
[22] = test system: Staphylococcus epidermidis; experiment: Antibacterial activity against methicillin-sensitive Staphylococcus epidermidis 09-6 after 18 to 24 hrs by twofold serial dilution method; method in brief: as §2
[23] = test system: Staphylococcus epidermidis; experiment: Antibacterial activity against methicillin-resistant Staphylococcus epidermidis 09-3 after 18 to 24 hrs by twofold serial dilution method; method in brief: as §2
Enterococcus faecium [24] = experiment: Antibacterial activity against Enterococcus faecium 08-2 after 18 to 24 hrs by twofold serial dilution method; method in brief: as §1
Klebsiella pneumoniae [25] = experiment: Antibacterial activity against Klebsiella pneumoniae 09-22 after 18 to 24 hrs by twofold serial dilution method; method in brief: as §1
Streptococcus pneumoniae [26] = experiment: Ratio of compound MIC to levofloxacin MIC for Streptococcus pneumoniae

| Structure (SMILES) | MIC (Escherichia coli [1]) | MIC (Klebsiella pneumoniae [2]) | MIC [3] | MIC (Streptococcus pneumoniae [4]) | MIC (Escherichia coli [5]) | MIC [6] | MIC (Enterococcus faecalis [7]) | MIC (Escherichia coli [8]) | MIC (Enterococcus faecium [9]) | MIC (Staphylococcus aureus [10]) | MIC (Klebsiella pneumoniae [11]) | MIC (Staphylococcus aureus [12]) | MIC (Staphylococcus aureus [13]) | MIC (Pseudomonas aeruginosa [14]) | MIC (Pseudomonas aeruginosa [15]) | MIC (Pseudomonas aeruginosa [16]) | MIC (Pseudomonas aeruginosa [17]) | MIC (Streptococcus pneumoniae [18]) | MIC [19] | MIC (Pseudomonas aeruginosa [20]) | other results |
| --- | --- | --- | --- | --- | --- | --- | --- | --- | --- | --- | --- | --- | --- | --- | --- | --- | --- | --- | --- | --- | --- |
| CCO/N=C(/N)C1CN(c2c(F)cc3c(=O)c(C(=O)O)cn(CCF)c3c2F)C/C1=N\OC (stereo unspecified) | > 128 µg/mL | > 128 µg/mL | 0.25 µg/mL (≈ 0.533 µM) | 8 µg/mL (≈ 17 µM) | > 128 µg/mL | 0.5 µg/mL (≈ 1.07 µM) | > 128 µg/mL | > 128 µg/mL | > 128 µg/mL | 0.25 µg/mL (≈ 0.533 µM) | > 128 µg/mL | 0.25 µg/mL (≈ 0.533 µM) | 0.25 µg/mL (≈ 0.533 µM) | > 128 µg/mL | > 128 µg/mL | > 128 µg/mL | > 128 µg/mL | 1 µg/mL (≈ 2.13 µM) | 0.25 µg/mL (≈ 0.533 µM) | > 128 µg/mL | MIC (Enterococcus faecalis [21]): > 128 µg/mL; MIC [22]: 0.25 µg/mL (≈ 0.533 µM); MIC [23]: 0.125 µg/mL (≈ 0.266 µM); MIC (Enterococcus faecium [24]): > 128 µg/mL; MIC (Klebsiella pneumoniae [25]): 2 µg/mL (≈ 4.26 µM) |
| CCO/N=C1\CN(c2c(F)cc3c(=O)c(C(=O)O)cn(CCF)c3c2F)CC1/C(N)=N\OCC (stereo unspecified) | 128 µg/mL (≈ 265 µM) | > 128 µg/mL | 4 µg/mL (≈ 8.27 µM) | 8 µg/mL (≈ 16.5 µM) | > 128 µg/mL | 4 µg/mL (≈ 8.27 µM) | > 128 µg/mL | > 128 µg/mL | > 128 µg/mL | 2 µg/mL (≈ 4.14 µM) | > 128 µg/mL | 4 µg/mL (≈ 8.27 µM) | > 128 µg/mL | > 128 µg/mL | > 128 µg/mL | 128 µg/mL (≈ 265 µM) | > 128 µg/mL | 8 µg/mL (≈ 16.5 µM) | 4 µg/mL (≈ 8.27 µM) | > 128 µg/mL | MIC (Enterococcus faecalis [21]): > 128 µg/mL; MIC [22]: 8 µg/mL (≈ 16.5 µM); MIC [23]: 4 µg/mL (≈ 8.27 µM); MIC (Enterococcus faecium [24]): > 128 µg/mL; MIC (Klebsiella pneumoniae [25]): > 128 µg/mL |
| CCO/N=C1\CN(c2nc3c(cc2F)c(=O)c(C(=O)O)cn3C2CC2)CC1/C(N)=N\O (stereo unspecified) | > 128 µg/mL | > 128 µg/mL | 0.25 µg/mL (≈ 0.578 µM) | 0.25 µg/mL (≈ 0.578 µM) | > 128 µg/mL | 0.25 µg/mL (≈ 0.578 µM) | > 128 µg/mL | > 128 µg/mL | > 128 µg/mL | 0.25 µg/mL (≈ 0.578 µM) | > 128 µg/mL | 0.25 µg/mL (≈ 0.578 µM) | 0.25 µg/mL (≈ 0.578 µM) | > 128 µg/mL | > 128 µg/mL | > 128 µg/mL | > 128 µg/mL | 0.25 µg/mL (≈ 0.578 µM) | 0.25 µg/mL (≈ 0.578 µM) | > 128 µg/mL | Ratio (Streptococcus pneumoniae [26]): 8; MIC (Enterococcus faecalis [21]): 0.25 µg/mL (≈ 0.578 µM); MIC [22]: 0.25 µg/mL (≈ 0.578 µM); MIC [23]: 0.25 µg/mL (≈ 0.578 µM); MIC (Enterococcus faecium [24]): > 128 µg/mL; MIC (Klebsiella pneumoniae [25]): > 128 µg/mL |
| CCO/N=C1\CN(c2c(F)cc3c(=O)c(C(=O)O)cn(CCF)c3c2F)CC1/C(N)=N\OC (stereo unspecified) | > 128 µg/mL | > 128 µg/mL | > 128 µg/mL | > 128 µg/mL | > 128 µg/mL | 0.25 µg/mL (≈ 0.533 µM) | > 128 µg/mL | > 128 µg/mL | > 128 µg/mL | 2 µg/mL (≈ 4.26 µM) | > 128 µg/mL | 4 µg/mL (≈ 8.52 µM) | > 128 µg/mL | > 128 µg/mL | > 128 µg/mL | > 128 µg/mL | > 128 µg/mL | > 128 µg/mL | 0.125 µg/mL (≈ 0.266 µM) | > 128 µg/mL | MIC (Enterococcus faecalis [21]): > 128 µg/mL; MIC [22]: 0.25 µg/mL (≈ 0.533 µM); MIC [23]: 0.25 µg/mL (≈ 0.533 µM); MIC (Enterococcus faecium [24]): > 128 µg/mL; MIC (Klebsiella pneumoniae [25]): > 128 µg/mL |
| CO/N=C1\CN(c2nc3c(cc2F)c(=O)c(C(=O)O)cn3C2CC2)CC1CN (stereo unspecified) [GEMIFLOXACIN] | 4 µg/mL (≈ 10.3 µM) | 16 µg/mL (≈ 41.1 µM) | 0.125 µg/mL (≈ 0.321 µM) | 8 µg/mL (≈ 20.5 µM) | 2 µg/mL (≈ 5.14 µM) | 0.125 µg/mL (≈ 0.321 µM) | 16 µg/mL (≈ 41.1 µM) | 16 µg/mL (≈ 41.1 µM) | 2 µg/mL (≈ 5.14 µM) | 0.125 µg/mL (≈ 0.321 µM) | 8 µg/mL (≈ 20.5 µM) | 0.25 µg/mL (≈ 0.642 µM) | 0.125 µg/mL (≈ 0.321 µM) | 0.5 µg/mL (≈ 1.28 µM) | 2 µg/mL (≈ 5.14 µM) | 2 µg/mL (≈ 5.14 µM) | 0.5 µg/mL (≈ 1.28 µM) | 0.25 µg/mL (≈ 0.642 µM) | 0.06 µg/mL (≈ 0.154 µM) | 0.5 µg/mL (≈ 1.28 µM) | MIC (Enterococcus faecalis [21]): 16 µg/mL (≈ 41.1 µM); MIC [22]: 0.25 µg/mL (≈ 0.642 µM); MIC [23]: 0.06 µg/mL (≈ 0.154 µM); MIC (Enterococcus faecium [24]): 16 µg/mL (≈ 41.1 µM); MIC (Klebsiella pneumoniae [25]): 8 µg/mL (≈ 20.5 µM) |
